pIC50: −log10 of the molar value. Converted amounts (≈) assume the structure as drawn. Blank lines part the entries; values can stand above or below the compound they belong to. The source made the active and inactive calls. No cut-off for these calls is given here.
Tests used:
[1] = tested on: Plasma; assay: Drug level in Swiss CD1 mouse plasma treated with 5-(3-(Pyridin-3-yl)-5-(trifluoromethyl)phenyl)-N-(4-(pyrrolidin-1-ylmethyl)phenyl)-1,3,4-oxadiazol-2-amine at 500 mg/kg, po by HPLC analysis; format: ADME, organism-based; conditions: in vivo
Procedure, shortened: (§1)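 Mice given high oral doses (250/300 and 500 mg/kg); plasma analysed by HPLC for parent compound and breakdown products, expressed as percentage levels.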

[2] = tested on: Plasmodium falciparum; assay: Antiplasmodial activity against Plasmodium falciparum 3D7A infected in red blood cells preincubated for 24 hrs followed by [3H]-hypoxanthine addition measured after 24 hrs by scintillation counting; format: functional, cell-based
Procedure, shortened: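 Whole-cell growth assay on sensitive P. falciparum strain 3D7A by [3H]hypoxanthine incorporation; two or three independent biological replicates per value.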

[3] = tested on: Liver; assay: Intrinsic clearance in human liver microsomes at 0.5 uM up to 45 mins in presence of NADPH by HPLC-MS/MS analysis; format: ADME, microsome; conditions: 0.75 h
[4] = tested on: Plasmodium falciparum; assay: Antimalarial activity against Plasmodium falciparum 3D7 0087/N9 infected in po dosed SCID mouse assessed as reduction in parasitemia administered 3 days post infection dosed once a day for four consecutive days measured after 7 days; format: functional; conditions: 3D7 0087/N9, po
Procedure, shortened: (§2)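 SCID mice engrafted with human parasite P. falciparum Pf 3D70087/N9; oral dosing started 3 days after infection, once daily for four consecutive days; parasitemia compared with untreated controls.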

[5] = tested on: Mus musculus; assay: (§3) Clearance in CD1 mouse at 1 mg/kg, iv measured up to 24 hrs post dose by LC-MS/MS analysis; format: ADME, organism-based; conditions: mouse, in vivo, 24 h
Procedure, shortened: (§4)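 Pharmacokinetics in mouse after a single intravenous dose of 1 mg/kg.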

[6] = Half life in CD1 mouse at 1 mg/kg, iv measured up to 24 hrs post dose by LC-MS/MS analysis; format: ADME, organism-based; conditions: in vivo; procedure, shortened: as §4
[7] = Solubility of the compound in fasted state stimulated intestinal fluid at pH 6.5 by HPLC analysis; format: physicochemical; conditions: fasted state simulated intestinal fluid
Procedure, shortened: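 Solubility measured in fasted state simulated intestinal fluid, pH 6.5.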

[8] = tested on: Plasmodium falciparum; assay: Antimalarial activity against Plasmodium falciparum 3D7 0087/N9 infected in po dosed mouse assessed as average daily exposure in whole blood required to reduce parasitemia administered 3 days post infection dosed once a day for four consecutive days measured 7 days post dose; format: functional, organism-based
[9] = tested on: Plasmodium falciparum; assay: Antimalarial activity against Plasmodium falciparum 3D7 0087/N9 infected in SCID mouse assessed as reduction in parasitemia at 50 mg/kg, po administered 3 days post infection dosed once a day for four consecutive days measured 2 days; format: functional, organism-based; procedure, shortened: as §2
[10] = Lipophilicity, log D of compound at pH 7.4 by chromatographic method; format: physicochemical; conditions: buffer
[11] = Oral bioavailability in CD1 mouse at 10 mg/kg measured up to 24 hrs post dose by LC-MS/MS analysis; format: ADME, organism-based; conditions: in vivo
Procedure, shortened: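 Oral bioavailability in mouse after a single oral dose of 10 mg/kg.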

[12] = tested on: Plasma; assay: Drug metabolism in Swiss CD1 mouse assessed as 2-([3,4'-Bipyridine]-2'-carbonyl)-N-(4-(pyrrolidin-1-ylmethyl)-phenyl)hydrazinecarboxamide in plasma at 300 to 500 mg/kg, po by HPLC analysis; format: ADME, organism-based; conditions: in vivo; procedure, shortened: as §1
[13] = Chemical stability of compound in SGF media at pH 1.6 after 24 hrs; format: physicochemical; conditions: simulated gi fluid, pH 1.6, 24 h
Procedure, shortened: (§5)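 Stability in simulated gastric fluid at pH 1.6, held at 37 °C for up to 24 h; checked for degradation products.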

[14] = Ratio of IC50 for chloroquine-resistant Plasmodium falciparum 2B12 infected in red blood cells to IC50 for wild type Plasmodium falciparum […] infected in red blood cells; format: functional
[15] = tested on: Mus musculus; assay: Toxicity in Swiss CD1 mouse assessed as effect on organ weight at 300 to 500 mg/kg, po measured up to 24 hrs post dose by Irwin test; format: organism-based; conditions: in vivo
Procedure, shortened: (§6)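 Female Swiss CD-1 mice given oral doses of 300 and 500 mg/kg; in-life observations, body weight evolution, relative organ weight, hematology and clinical chemistry recorded; plasma exposure measured at the highest dose; two independent experiments.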

[16] = tested on: Plasmodium falciparum; assay: Ratio of IC50 for chloroquine/pyrimethamine/atovaquone-resistant Plasmodium falciparum Tm90C2B infected in red blood cells to IC50 for wild type Plasmodium falciparum 3D7A infected in red blood cells; format: functional
[17] = tested on: Mus musculus; assay: Toxicity in Swiss CD1 mouse assessed as effect on body weight evolution at 300 to 500 mg/kg, po measured up to 24 hrs post dose by Irwin test; format: organism-based; conditions: in vivo; procedure, shortened: as §6
[18] = Ratio of TC50 for human HepG2 to IC50 for antiplasmodial activity against Plasmodium falciparum 3D7A infected in red blood cells
Procedure, shortened: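 Denominator is the asexual P. falciparum 3D7A IC50 from a [3H]hypoxanthine incorporation assay, using two or three independent biological replicates. Numerator is the 50% toxicity value in HepG2 cells, expressed as Tox50/Pf 3D7 IC50.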

[19] = tested on: Plasmodium falciparum; assay: Ratio of IC50 for chloroquine/pyrimethamine-resistant Plasmodium falciparum V1/S infected in red blood cells to IC50 for wild type Plasmodium falciparum 3D7A infected in red blood cells; format: functional
[20] = tested on: Mus musculus; assay: Toxicity in Swiss CD1 mouse assessed as passivity at 500 mg/kg, po measured up to 24 hrs post dose by Irwin test; format: organism-based; conditions: in vivo
[21] = Ratio of IC50 for chloroquine/pyrimethamine-resistant Plasmodium falciparum Dd2 infected in red blood cells to IC50 for wild type Plasmodium falciparum 3D7A infected in red blood cells; format: functional
[22] = tested on: Mus musculus; assay: Toxicity in Swiss CD1 mouse assessed as effect on in life observation at 300 to 500 mg/kg, po measured up to 24 hrs post dose by Irwin test; format: organism-based; conditions: in vivo; procedure, shortened: as §6
[23] = AUC in Swiss CD1 mouse plasma at 500 mg/kg, po; format: ADME, organism-based; procedure, shortened: as §6
[24] = Chemical stability in SGF media at pH 1.6 after 14 hrs; format: physicochemical; conditions: simulated gi fluid, pH 1.6, 14 h; procedure, shortened: as §5
[25] = tested on: Plasma; assay: Drug metabolism in Swiss CD1 mouse assessed as 2-(3-(Pyridin-3-yl)-5-(trifluoromethyl)benzoyl)-N-(4-(pyrrolidin-1-ylmethyl)phenyl)hydrazinecarboxamide in plasma at 300 to 500 mg/kg, po by HPLC analysis; format: ADME, organism-based; conditions: in vivo; procedure, shortened: as §1
[26] = Volume of distribution at steady state in CD1 mouse at 1 mg/kg, iv measured up to 24 hrs post dose by LC-MS/MS analysis; format: ADME, organism-based; conditions: in vivo, read-out: Vdss; procedure, shortened: as §4
[27] = tested on: Plasmodium falciparum; assay: Ratio of IC50 for chloroquine/atovaquone/cycloguanil-resistant Plasmodium falciparum FCR3 infected in red blood cells to IC50 for wild type Plasmodium falciparum 3D7A infected in red blood cells; format: functional
[28] = Ratio of IC50 for Plasmodium falciparum HB3 infected in red blood cells to IC50 for wild type Plasmodium falciparum 3D7A infected in red blood cells; format: functional
[29] = as §3; format: ADME, organism-based; conditions: CD1, mouse, in vivo; procedure, shortened: as §4
[30] = tested on: Plasmodium falciparum; assay: Ratio of IC50 for chloroquine/pyrimethamine-resistant Plasmodium falciparum Tm90C2A infected in red blood cells to IC50 for wild type Plasmodium falciparum 3D7A infected in red blood cells; format: functional
[31] = tested on: Plasmodium falciparum; assay: Ratio of IC50 for pyrimethamine-resistant Plasmodium falciparum TC08 infected in red blood cells to IC50 for wild type Plasmodium falciparum 3D7A infected in red blood cells; format: functional
[32] = tested on: Plasmodium falciparum; assay: Ratio of IC50 for chloroquine-resistant Plasmodium falciparum T9/94 infected in red blood cells to IC50 for wild type Plasmodium falciparum 3D7A infected in red blood cells; format: functional

- Drug metabolism [1]: Metabolite_Detected
SMILES: O=C(NNC(=O)c1cc(-c2cccnc2)cc(C(F)(F)F)c1)Nc1ccc(CN2CCCC2)cc1

- pIC50 [2]: 7.30
- intrinsic clearance [3]: < 0.5 mL/min/g
SMILES: CN1CCc2ccc(Nc3nnc(-c4cc(F)cc(-c5cccnc5)c4)o3)cc2C1

- pIC50 [2]: 6.16
- intrinsic clearance [3]: 3.3 mL/min/g
SMILES: FC(F)(F)c1cccc(Nc2nnc(-c3cccc(-c4cccnc4)c3)o2)c1

- pIC50 [2]: 7.30
- intrinsic clearance [3]: 2.9 mL/min/g
SMILES: CN1CCc2ccc(Nc3nnc(-c4cc(-c5cccnc5)ccc4F)o3)cc2C1

- pIC50 [2]: 7.70
SMILES: CN1CCc2ncc(Nc3nnc(-c4cccc(-c5cccnc5)c4)o3)cc2C1

- pIC50 [2]: 7.52
- clearance [5]: 76.9 mL/min/kg
- half-life [6]: 17.4 min
- solubility [7]: 57 µg/mL (≈ 130 µM)
- chromatographic logD [10]: 3.2 to 3.3
- bioavailability [11]: 100%
SMILES: CN(C)Cc1ccc(Nc2nnc(-c3cc(-c4cccnc4)cc(C(F)(F)F)c3)o2)cc1
- ED90 [4]: < 20 mg/kg
- AUCED90 [8]: < 2.5 µg.hr/ml/day
- Activity [9]: Active

- pIC50 [2]: 7.15
- intrinsic clearance [3]: 5.1 mL/min/g
SMILES: CN1Cc2ccc(Nc3nnc(-c4cccc(-c5cccnc5)c4)o3)cc2C1

SMILES: c1cncc(-c2ccnc(-c3nnc(Nc4ccc(CN5CCCC5)cc4)o3)c2)c1
- Drug metabolism [12]: Metabolite_Detected
- Stability [13]: Stable
- Ratio IC50 [14]: 1
- ED90 [4]: 12.4 mg/kg
- pIC50 [2]: 7.70
- Activity [15]: Non-Toxic
- Ratio IC50 [16]: 1
- Activity [17]: Non-Toxic
- Ratio [18]: >1000
- Ratio IC50 [19]: 1
- Activity [20]: Toxic
- solubility [7]: > 1000 µg/mL
- Ratio IC50 [21]: 1
- Activity [22]: Non-Toxic
- AUC [23]: 68900 ng·h/mL
- chromatographic logD [10]: 1.3

- pIC50 [2]: 6.70
- solubility [7]: 390 µg/mL (≈ 1010 µM)
- intrinsic clearance [3]: < 0.5 mL/min/g
SMILES: CN1CCc2ccc(Nc3nnc(-c4cc(-c5cccnc5)ccn4)o3)cc2C1
- ED90 [4]: 33.8 mg/kg
- AUCED90 [8]: 1.4 µg.hr/ml/day

- Stability [24]: Unstable
- pIC50 [2]: 7.52
- clearance [5]: 19.5 mL/min/kg
- half-life [6]: 84 min
- Drug metabolism [25]: Metabolite_Detected
- chromatographic logD [10]: 3.3
- bioavailability [11]: 89%
SMILES: FC(F)(F)c1cc(-c2cccnc2)cc(-c2nnc(Nc3ccc(CN4CCCC4)cc3)o2)c1
- ED90 [4]: < 20 mg/kg
- AUCED90 [8]: < 6.1 µg.hr/ml/day

- Drug metabolism [1]: Metabolite_Detected
SMILES: O=C(O)c1cc(-c2cccnc2)cc(C(F)(F)F)c1

SMILES: CN1CCc2ccc(Nc3nnc(-c4cc(-c5cccnc5)cc(C(F)(F)F)c4)o3)cc2C1
- ED90 [4]: 9.3 mg/kg
- Vd [26]: 3.5 L/kg
- Ratio IC50 [27]: 1
- pIC50 [2]: 7.70
- Ratio IC50 [28]: 1
- Ratio IC50 [16]: 1
- clearance [29]: 42 to 43 mL/min/kg
- Ratio IC50 [19]: 1
- Ratio IC50 [30]: 1
- solubility [7]: 1.2 µg/mL (≈ 2.66 µM)
- Ratio IC50 [21]: 1
- AUCED90 [8]: 2.2 µg.hr/ml/day
- Ratio IC50 [31]: 1
- Ratio IC50 [32]: 1
- bioavailability [11]: 90%
- intrinsic clearance [3]: 0.9 mL/min/g

- pIC50 [2]: 5.77
- intrinsic clearance [3]: 1.8 mL/min/g
SMILES: c1ccc(Nc2nnc(-c3cccc(-c4cccnc4)c3)o2)cc1

- pIC50 [2]: 5.26
- intrinsic clearance [3]: 3.7 mL/min/g
SMILES: Clc1cccc(Nc2nnc(-c3cccc(-c4cccnc4)c3)o2)c1

— ChEMBL document CHEMBL4017499, “The Discovery of Novel Antimalarial Aminoxadiazoles as a Promising Nonendoperoxide Scaffold” (J Med Chem, 2017)
